Source: ChEMBL document CHEMBL1177714, “Online fluorescence enhancement assay for the acetylcholine binding protein with parallel mass spectrometric identification” (J Med Chem, 2010)

Test: Displacement of radioligand from AChBp by scintillation counting
In short: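 Lymnaea stagnalis AChBP (Ls-AChBP), expressed from baculovirus in Sf9 insect cells and purified from medium, 1.3 ng per well. Buffer (final): 1.4 mM KH2PO4, 4.3 mM Na2HPO4, 137.0 mM NaCl, 2.7 mM KCl, 20 mM Tris, 4% DMSO, 0.05% Tween 20, pH 7.4. Incubation was 60 min, then 3 h in the dark, with label-bead complexes counted. Full IC50 curves (n=3) were converted to pKi by Cheng-Prusoff.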
`Oc1ccc(/C=C2\CCCN=C2c2cccnc2)cc1` showed a pKi of 8.55.
Compound `Br.NCCCCC(=O)c1cccnc1` has a pKi of 6.09.
Compound `O=[N+]([O-])c1cccc(/C=C2\CCCN=C2c2cccnc2)c1` has a pKi of 6.29.
`COc1cc(/C=C2\CCCN=C2c2cccnc2)ccc1O` showed a pKi of 7.09.
`C(=C1/CCCN=C1c1cccnc1)/c1ccccc1` [3-BENZYLIDENEANABASEINE] gave a pKi of 7.13.
In the case of `Clc1ccc(/C=C2\CCCN=C2c2cccnc2)cc1`, the pKi is reported as 6.87.
Work on `CC(=O)Nc1ccc(/C=C2\CCCN=C2c2cccnc2)cc1` yielded a pKi of 7.38.
For `C(=C1/CCCN=C1c1cccnc1)/c1coc2ccccc12`, the pKi was 7.
For `CCN(CC)c1ccc(/C=C2\CCCN=C2c2cccnc2)c(O)c1`, the pKi was 7.59.
With `C(=C1/CCCN=C1c1cccnc1)/c1cc2ccccc2[nH]1` the pKi was 8.71.
With `COc1ccc(/C=C2\CCCN=C2c2cccnc2)cc1O` the pKi was 8.46.
